Laboratory results as given in paper PMC9041536 (RSC Advances, 2021).

Key:
[1] = tested on: human intrahepatic cholangiocarcinoma (KKU-M213); assay: SRB cytotoxicity assay, KKU-M213; format: cell-based; conditions: KKU-M213, 72 h, read-out: Cytotoxicity (IC50) KKU-M213
[2] = tested on: human lung carcinoma (A-549); assay: SRB cytotoxicity assay, A-549; format: cell-based; conditions: A549, 72 h, read-out: Cytotoxicity (IC50) A-549
[3] = tested on: human neuroblastoma (SH-SY5Y); assay: SRB cytotoxicity assay, SH-SY5Y; format: cell-based; conditions: for IC50: Homo sapiens, SH-SY5Y, 72 h, read-out: Cytotoxicity (IC50) SH-SY5Y
[4] = tested on: human mammary gland adenocarcinoma (MDA-MB-231); assay: SRB cytotoxicity assay, MDA-MB-231; format: cell-based; conditions: MDA-MB-231, 72 h, read-out: Cytotoxicity (IC50) MDA-MB-231
[5] = tested on: human squamous cell carcinoma (FaDu); assay: SRB cytotoxicity assay, FaDu; format: cell-based; conditions: 72 h, read-out: Cytotoxicity (IC50) FaDu
[6] = tested on: human colorectal adenocarcinoma (HT-29); assay: SRB cytotoxicity assay, HT-29; format: cell-based; conditions: HT-29, 72 h, read-out: Cytotoxicity (IC50) HT-29
[7] = SRB cytotoxicity assay, normal cell line CL; format: cell-based; conditions: human, CL cells (normal liver hepatic cell line)
[8] = tested on: six cancer cell lines, KKU-M213, FaDu, HT-29, MDA-MB-231, A-549, and SH-SY5Y; assay: SRB cytotoxicity assay, all tested cancer cell lines; format: cell-based, human; conditions: for Cytotoxicity (in words): under tested concentrations (0.1–50 μM)
Method in brief: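 Sulforhodamine B assay, slightly modified, with ellipticine as positive control. Compounds were in 10% DMSO and tested over 0.1–50 μM. Cells exposed for 72 h at 37 °C, 5% CO2, humidified. Fixed with 10% TCA, stained with 0.4% SRB, unbound dye washed off with 1% acetic acid, bound dye solubilised in 10 mM Tris base (pH 10.5). A510 read. IC50 is the concentration giving 50% growth inhibition.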

[9] = tested on: P. aeruginosa (ATCC 27853); assay: Agar well diffusion method, P. aeruginosa; format: cell-based; conditions: Pseudomonas aeruginosa, ATCC27853, read-out: zone of inhibition P. aeruginosa
Method in brief: (§1)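 Bacteria swabbed onto Mueller–Hinton agar, then 6 mm wells cut with a sterile cork borer. Each well received 20 µL of test compound dissolved in DMSO at 5 mg mL−1. Plates held 30 min in a refrigerator for diffusion, then incubated at 37 °C for 16–20 h. Inhibition zone measured in mm. Negative control: 10% DMSO.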

E. coli (ATCC 25922) = assay: Agar well diffusion method, E. coli; format: cell-based; conditions: Escherichia coli, ATCC25922, read-out: zone of inhibition E. coli
Method in brief: as §1

S. aureus (ATCC 25923) = assay: Agar well diffusion method, S. aureus; format: cell-based; conditions: Staphylococcus aureus, ATCC25923, read-out: zone of inhibition S. aureus
Method in brief: as §1

Row | SMILES | IC50 [1] [µM] | IC50 [2] [µM] | IC50 [3] [µM] | IC50 [4] [µM] | IC50 [5] [µM] | IC50 [6] [µM] | IC50 at 72 h [7] [µM] | Cytotoxicity (in words) [8] | IC50 ([8]; Homo sapiens, read-out: IC50 on all tested cancer cell lines) [µM] | Selectivity Index (SI) SH-SY5Y ([3]; ratio of IC50 on normal cell (CL) divided by that on cancer cell) | zone of inhibition at 5 µg/mL [9] [mm] | zone of inhibition at 5 µg/mL (E. coli (ATCC 25922)) [mm] | zone of inhibition at 5 µg/mL (S. aureus (ATCC 25923)) [mm]
1 | COc1c(C)c(OCc2ccccc2)c(C)c(O)c1C(=O)/C=C/c1ccccc1 [Compound 2h, 2′-Hydroxy-4′-benzyloxy-6′-methoxy-3′,5′-dimethylchalcone] | 23.2 | 9.99 | 16.4 | 26.9 | 14 | 27.5 | 22.6 | – | – | – | – | – | –
2 | COc1c(C)c(OC(=O)c2ccccc2)c(C)c(O)c1C(=O)/C=C/c1ccccc1 [Compound 2k, 2′-Hydroxy-4′-benzoyloxy-6′-methoxy-3′,5′-dimethylchalcone] | > 50 | 41.3 | 20.2 | > 50 | 37.9 | 32.5 | > 50 | – | – | – | – | – | –
3 | COc1c(C)c(OC(C)=O)c(C)c(OC(C)=O)c1C(=O)/C=C/c1ccccc1 [Compound 5f, 2′,4′-Diacetyloxy-6′-methoxy-3′,5′-dimethylchalcone] | 28 | 15.4 | 18.8 | 29.8 | 33.6 | 36.5 | 27.4 | poor cytotoxicity | – | – | – | – | –
4 | CCCCCCCCCC(=O)Oc1c(C)c(O)c(C(=O)/C=C/c2ccccc2)c(OC)c1C [Compound 2d, 2′-Hydroxy-4′-caprinoyloxy-6′-methoxy-3′,5′-dimethylchalcone] | > 50 | > 50 | 24.8 | 36.7 | 34.7 | > 50 | 41.9 | – | – | – | – | – | –
5 | COc1c(C)c(OS(=O)(=O)c2ccc3ccccc3c2)c(C)c(O)c1C(=O)/C=C/c1ccccc1 [Compound 2n, 2′-Hydroxy-4′-(2-naphthalenesulfonyl)oxy-6′-methoxy-3′,5′-dimethylchalcone] | 27.8 | > 50 | 16.4 | 39.8 | 21.1 | 24.7 | 30.4 | – | – | – | – | – | –
6 | COc1c(C)c(OC(=O)c2ccc(C)cc2)c(C)c(O)c1C(=O)/C=C/c1ccccc1 [Compound 2l, 2′-Hydroxy-4′-(p-toluoyloxy)-6′-methoxy-3′,5′-dimethylchalcone] | 28.9 | 22.4 | 15.6 | 25.1 | 22.1 | 26.8 | 25.4 | – | – | – | – | – | –
7 | COc1c(C)c(OC)c(C(=O)/C=C/c2ccccc2)c(OC)c1C [Compound 5g, 2′,4′,6′-Trimethoxy-3′,5′-dimethylchalcone] | 23.5 | 22.7 | 12.6 | 29.8 | 19.3 | 21.9 | 18.7 | moderate cytotoxicity | 12.6 to 29.8 | – | – | – | –
8 | Cc1c2ccncc2c(C)c2c1[nH]c1ccccc12 [Ellipticine, reference compound] | 2.4 | 1.14 | 2.64 | 2.8 | 2.03 | 2.15 | 2.07 | – | – | – | – | – | –
9 | CCCCCC(=O)Oc1c(C)c(O)c(C(=O)/C=C/c2ccccc2)c(OC)c1C [Compound 2b, 2′-Hydroxy-4′-caproyloxy-6′-methoxy-3′,5′-dimethylchalcone] | 21.3 | 24.8 | 5.2 | 18.1 | 18.9 | 26.6 | 23.5 | – | – | 4.53 | – | – | –
10 | COc1c(C)c(O)c(C)c(O)c1C(=O)/C=C/c1ccccc1 [DMC, 2′,4′-Dihydroxy-6′-methoxy-3′,5′-dimethylchalcone] | 29.4 | 19.9 | 13.1 | 37.6 | 37.6 | 38.6 | 15.6 | – | – | – | 8 | 8 | 9
11 | COc1c(C)c(OC(C)=O)c(C)c(O)c1C(=O)/C=C/c1ccccc1 [Compound 2f, 2′-Hydroxy-4′-acetyloxy-6′-methoxy-3′,5′-dimethylchalcone] | 43 | > 50 | 28.6 | 40.3 | 36.5 | 38.6 | 31 | – | – | – | – | – | –
12 | C=CCOc1c(C)c(O)c(C(=O)/C=C/c2ccccc2)c(OC)c1C [Compound 2i, 2′-Hydroxy-4′-allyloxy-6′-methoxy-3′,5′-dimethylchalcone] | 31.3 | 36.7 | 28.2 | 39.1 | 29 | 34.6 | 31.7 | – | – | – | – | – | –
13 | CCCC(=O)Oc1c(C)c(O)c(C(=O)/C=C/c2ccccc2)c(OC)c1C [Compound 2a, 2′-Hydroxy-4′-butyryloxy-6′-methoxy-3′,5′-dimethylchalcone] | 30.1 | > 50 | 27.6 | 38.2 | 31.2 | 35.8 | 32.8 | – | – | – | – | – | –
14 | CCCCCCCC(=O)Oc1c(C)c(O)c(C(=O)/C=C/c2ccccc2)c(OC)c1C [Compound 2c, 2′-Hydroxy-4′-capryloyloxy-6′-methoxy-3′,5′-dimethylchalcone] | 24.4 | > 50 | 18 | 25.9 | 20.6 | 26.6 | 25.2 | – | – | – | – | – | –
